The values that follow come from ChEMBL document CHEMBL4118106 (J Med Chem, 2018).

Assay [1] in a line: Inhibition of EGFP-fused MERS-CoV spike protein mediated cell-cell fusion between viral protein expressing human 293T cells and human HuH7 target cells after 4 hrs by inverted fluorescence microscopic analysis. Also noted: species or system Middle East respiratory syndrome-related coronavirus. In outline:
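Huh-7 target cells expressing DPP4 were seeded at 5 × 10^4/well and kept at 37 °C for 5 h. Inhibitors were added, then 293T effector cells co-expressing S protein and EGFP (1 × 10^4/well); 293T/EGFP-only cells served as negative control. After 4 h coculture at 37 °C, fused and unfused cells were counted by fluorescence microscopy.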

The nature of assay [2]: Binding affinity to NHR peptide HR1P in pH 7.2 phosphate buffer assessed as thermal unfolding transition at 50 uM after 30 mins by CD spectroscopic method. A digest of the protocol:
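Equimolar HR1P/peptide mixtures, 50 µM final in 50 mM PBS pH 7.2, were preincubated at 25 °C for 30 min. Thermal denaturation was followed by CD at 222 nm over a 10–90 °C gradient at 2 °C/min.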

Each structure is given as a SMILES string. Where a SMILES comes first, the peptide text is derived from it. Bridges are numbered along the chain shown (N, C = ends). [ ]: non-standard residue; d: D form. R5 = C=CCCC[C@@](C)(N)C(=O)O; S5 = C=CCCC[C@](C)(N)C(=O)O; Nle = CCCC[C@H](N)C(=O)O

In the case of `CSCC[C@H](NC(=O)[C@H](CCC(=O)O)NC(=O)[C@H](Cc1ccc(O)cc1)NC(=O)[C@@H](NC(=O)[C@H](CC(C)C)NC(=O)[C@H](CC(=O)O)NC(=O)[C@H](CC(C)C)NC(C)=O)[C@@H](C)O)C(=O)N[C@@H](CC(C)C)C(=O)N[C@@H](CO)C(=O)N[C@@H](CC(C)C)C(=O)N[C@@H](CCC(N)=O)C(=O)N[C@@H](CCC(N)=O)C(=O)N[C@H](C(=O)N[C@H](C(=O)N[C@@]1(C)CCC/C=C/CCC[C@@](C)(C(=O)N[C@@H](CO)C(=O)N[C@@H](Cc2ccc(O)cc2)C(N)=O)NC(=O)[C@H](CC(N)=O)NC(=O)[C@H](CC(C)C)NC(=O)[C@H](C)NC1=O)C(C)C)C(C)C`, the concentration for a half-maximal effect (EC50) in assay [1] was found to be 14.1 µM. Besides, the Tm in assay [2] was in the range of 56.6 to 66.6 °C.

In turn, `C=CCCC[C@](C)(NC(=O)[C@H](CC(C)C)NC(=O)[C@H](CCSC)NC(=O)[C@H](CCC(=O)O)NC(=O)[C@](C)(CCCC=C)NC(=O)[C@@H](NC(=O)[C@H](CC(C)C)NC(=O)[C@H](CC(=O)O)NC(=O)[C@H](CC(C)C)NC(C)=O)[C@@H](C)O)C(=O)N[C@@H](CC(C)C)C(=O)N[C@@H](CCC(N)=O)C(=O)N[C@@H](CCC(N)=O)C(=O)N[C@H](C(=O)N[C@H](C(=O)N[C@@H](CCCCN)C(=O)N[C@@H](C)C(=O)N[C@@H](CC(C)C)C(=O)N[C@@H](CC(N)=O)C(=O)N[C@@H](CCC(=O)O)C(=O)N[C@@H](CO)C(=O)N[C@@H](Cc1ccc(O)cc1)C(N)=O)C(C)C)C(C)C` showed a concentration giving a half-maximal response (EC50) in assay [1] of 8.21 µM.

`C=CCCC[C@](C)(NC(=O)[C@H](CC(N)=O)NC(=O)[C@H](CC(C)C)NC(=O)[C@H](C)NC(=O)[C@](C)(CCCC=C)NC(=O)[C@@H](NC(=O)[C@@H](NC(=O)[C@H](CCC(N)=O)NC(=O)[C@H](CCC(N)=O)NC(=O)[C@H](CC(C)C)NC(=O)[C@H](CO)NC(=O)[C@H](CC(C)C)NC(=O)[C@H](CCSC)NC(=O)[C@H](CCC(=O)O)NC(=O)[C@H](Cc1ccc(O)cc1)NC(=O)[C@@H](NC(=O)[C@H](CC(C)C)NC(=O)[C@H](CC(=O)O)NC(=O)[C@H](CC(C)C)NC(C)=O)[C@@H](C)O)C(C)C)C(C)C)C(=O)N[C@@H](CO)C(=O)N[C@@H](Cc1ccc(O)cc1)C(N)=O`: the EC50 in assay [1] was 10.9 µM.

In assay [1], `CCCC[C@H](NC(=O)[C@H](CCC(=O)O)NC(=O)[C@H](Cc1ccc(O)cc1)NC(=O)[C@@H](NC(=O)[C@H](CC(C)C)NC(=O)[C@H](CC(=O)O)NC(=O)[C@H](CC(C)C)NC(C)=O)[C@@H](C)O)C(=O)N[C@@H](CC(C)C)C(=O)N[C@@H](CO)C(=O)N[C@@H](CC(C)C)C(=O)N[C@@H](CCC(N)=O)C(=O)N[C@@]1(C)CCC/C=C\CCC[C@@](C)(C(=O)N[C@@H](CC(C)C)C(=O)N[C@@H](CC(N)=O)C(=O)N[C@@H](CCC(=O)O)C(=O)N[C@@H](CO)C(=O)N[C@@H](Cc2ccccc2)C(N)=O)NC(=O)[C@H](CCCCN)NC(=O)[C@H](C(C)C)NC(=O)[C@H](C(C)C)NC1=O` (Ac-LDLTYE[Nle]LSLQ[S5]VVK[S5]LNESF-NH2; staple (Z) 12-16) gave a concentration for a half-maximal effect (EC50) of 3.89 µM.

As for `C=CCCC[C@](C)(NC(=O)[C@H](CCCCN)NC(=O)[C@@H](NC(=O)[C@@H](NC(=O)[C@](C)(CCCC=C)NC(=O)[C@H](CCC(N)=O)NC(=O)[C@H](CC(C)C)NC(=O)[C@H](CO)NC(=O)[C@H](CC(C)C)NC(=O)[C@H](CCSC)NC(=O)[C@H](CCC(=O)O)NC(=O)[C@H](Cc1ccc(O)cc1)NC(=O)[C@@H](NC(=O)[C@H](CC(C)C)NC(=O)[C@H](CC(=O)O)NC(=O)[C@H](CC(C)C)NC(C)=O)[C@@H](C)O)C(C)C)C(C)C)C(=O)N[C@@H](CC(C)C)C(=O)N[C@@H](CC(N)=O)C(=O)N[C@@H](CCC(=O)O)C(=O)N[C@@H](CO)C(=O)N[C@@H](Cc1ccc(O)cc1)C(N)=O` (Ac-LDLTYEMLSLQ[S5]VVK[S5]LNESY-NH2), the concentration for a half-maximal effect (EC50) in assay [1] is 20.6 µM.

Consider `CSCC[C@H](NC(=O)[C@]1(C)CCC/C=C\CCC[C@](C)(NC(=O)[C@H](CC(C)C)NC(C)=O)C(=O)N[C@@H](CC(C)C)C(=O)N[C@@H]([C@@H](C)O)C(=O)N[C@@H](Cc2ccc(O)cc2)C(=O)N1)C(=O)N[C@@H](CC(C)C)C(=O)N[C@@H](CO)C(=O)N[C@@H](CC(C)C)C(=O)N[C@@H](CCC(N)=O)C(=O)N[C@@H](CCC(N)=O)C(=O)N[C@H](C(=O)N[C@H](C(=O)N[C@@H](CCCCN)C(=O)N[C@@H](C)C(=O)N[C@@H](CC(C)C)C(=O)N[C@@H](CC(N)=O)C(=O)N[C@@H](CCC(=O)O)C(=O)N[C@@H](CO)C(=O)N[C@@H](Cc1ccc(O)cc1)C(N)=O)C(C)C)C(C)C`, for which, in assay [1], a half-maximal response (EC50) required 3.9 µM.

Turning to `CSCC[C@H](NC(=O)[C@H](CCC(=O)O)NC(=O)[C@H](Cc1ccc(O)cc1)NC(=O)[C@@H](NC(=O)[C@H](CC(C)C)NC(=O)[C@H](CC(=O)O)NC(=O)[C@H](CC(C)C)NC(C)=O)[C@@H](C)O)C(=O)N[C@@]1(C)CCC/C=C\CCC[C@@](C)(C(=O)N[C@H](C(=O)N[C@H](C(=O)N[C@@H](CCCCN)C(=O)N[C@@H](C)C(=O)N[C@@H](CC(C)C)C(=O)N[C@@H](CC(N)=O)C(=O)N[C@@H](CCC(=O)O)C(=O)N[C@@H](CO)C(=O)N[C@@H](Cc2ccc(O)cc2)C(N)=O)C(C)C)C(C)C)NC(=O)[C@H](CCC(N)=O)NC(=O)[C@H](CC(C)C)NC(=O)[C@H](CO)NC1=O` (Ac-LDLTYEM[S5]SLQ[S5]VVKALNESY-NH2; staple (Z) 8-12), a half-maximal effect in assay [1] (EC50) was put at 10.7 µM. The melting temperature (Tm) in assay [2] lay in the range of 56.6 to 66.6 °C.

As to `C=CCCC[C@](C)(NC(=O)[C@H](CCC(=O)O)NC(=O)[C@H](CC(N)=O)NC(=O)[C@H](CC(C)C)NC(=O)[C@](C)(CCCC=C)NC(=O)[C@H](CCCCN)NC(=O)[C@@H](NC(=O)[C@@H](NC(=O)[C@H](CCC(N)=O)NC(=O)[C@H](CCC(N)=O)NC(=O)[C@H](CC(C)C)NC(=O)[C@H](CO)NC(=O)[C@H](CC(C)C)NC(=O)[C@H](CCSC)NC(=O)[C@H](CCC(=O)O)NC(=O)[C@H](Cc1ccc(O)cc1)NC(=O)[C@@H](NC(=O)[C@H](CC(C)C)NC(=O)[C@H](CC(=O)O)NC(=O)[C@H](CC(C)C)NC(C)=O)[C@@H](C)O)C(C)C)C(C)C)C(=O)N[C@@H](Cc1ccc(O)cc1)C(N)=O`, the concentration giving a half-maximal response (EC50) in assay [1] is 3.55 µM.

`C=CCCC[C@](C)(NC(=O)[C@H](CCSC)NC(=O)[C@H](CCC(=O)O)NC(=O)[C@H](Cc1ccc(O)cc1)NC(=O)[C@@H](NC(=O)[C@H](CC(C)C)NC(=O)[C@H](CC(=O)O)NC(=O)[C@H](CC(C)C)NC(C)=O)[C@@H](C)O)C(=O)N[C@@H](CO)C(=O)N[C@@H](CC(C)C)C(=O)N[C@@H](CCC(N)=O)C(=O)N[C@@](C)(CCCC=C)C(=O)N[C@H](C(=O)N[C@H](C(=O)N[C@@H](CCCCN)C(=O)N[C@@H](C)C(=O)N[C@@H](CC(C)C)C(=O)N[C@@H](CC(N)=O)C(=O)N[C@@H](CCC(=O)O)C(=O)N[C@@H](CO)C(=O)N[C@@H](Cc1ccc(O)cc1)C(N)=O)C(C)C)C(C)C` (Ac-LDLTYEM[S5]SLQ[S5]VVKALNESY-NH2) gave an EC50 in assay [1] of 4.49 µM.

`CSCC[C@H](NC(=O)[C@H](CCC(=O)O)NC(=O)[C@H](Cc1ccc(O)cc1)NC(=O)[C@@H](NC(=O)[C@H](CC(C)C)NC(=O)[C@H](CC(=O)O)NC(=O)[C@H](CC(C)C)NC(C)=O)[C@@H](C)O)C(=O)N[C@@H](CC(C)C)C(=O)N[C@@H](CO)C(=O)N[C@@H](CC(C)C)C(=O)N[C@@H](CCC(N)=O)C(=O)N[C@@H](CCC(N)=O)C(=O)N[C@H](C(=O)N[C@H](C(=O)N[C@@H](CCCCN)C(=O)N[C@@H](C)C(=O)N[C@@H](CC(C)C)C(=O)N[C@@H](CC(N)=O)C(=O)N[C@@H](CCC(=O)O)C(=O)N[C@@H](CO)C(=O)N[C@@H](Cc1ccc(O)cc1)C(N)=O)C(C)C)C(C)C` displayed a 50% effective concentration (EC50) in assay [1] of more than 50 µM.

Regarding `CSCC[C@H](NC(=O)[C@H](CCC(=O)O)NC(=O)[C@H](Cc1ccc(O)cc1)NC(=O)[C@@H](NC(=O)[C@H](CC(C)C)NC(=O)[C@H](CC(=O)O)NC(=O)[C@H](CC(C)C)NC(C)=O)[C@@H](C)O)C(=O)N[C@@H](CC(C)C)C(=O)N[C@@H](CO)C(=O)N[C@@H](CC(C)C)C(=O)N[C@@H](CCC(N)=O)C(=O)N[C@]1(C)CCC/C=C\CCC[C@](C)(C(=O)N[C@@H](CC(C)C)C(=O)N[C@@H](CC(N)=O)C(=O)N[C@@H](CCC(=O)O)C(=O)N[C@@H](CO)C(=O)N[C@@H](Cc2ccc(O)cc2)C(N)=O)NC(=O)[C@H](CCCCN)NC(=O)[C@H](C(C)C)NC(=O)[C@H](C(C)C)NC1=O` (Ac-LDLTYEMLSLQ[R5]VVK[R5]LNESY-NH2; staple (Z) 12-16), the EC50 in assay [1] came out at 16.3 µM.

On to `CSCC[C@H](NC(=O)[C@H](CCC(=O)O)NC(=O)[C@H](Cc1ccc(O)cc1)NC(=O)[C@@H](NC(=O)[C@H](CC(C)C)NC(=O)[C@H](CC(=O)O)NC(=O)[C@H](CC(C)C)NC(C)=O)[C@@H](C)O)C(=O)N[C@@H](CC(C)C)C(=O)N[C@@H](CO)C(=O)N[C@@H](CC(C)C)C(=O)N[C@@H](CCC(N)=O)C(=O)N[C@@]1(C)CCC/C=C\CCC[C@@](C)(C(=O)N[C@@H](CC(C)C)C(=O)N[C@@H](CC(N)=O)C(=O)N[C@@H](CCC(=O)O)C(=O)N[C@@H](CO)C(=O)N[C@@H](Cc2ccccc2)C(N)=O)NC(=O)[C@H](CCCCN)NC(=O)[C@H](C(C)C)NC(=O)[C@H](C(C)C)NC1=O` (Ac-LDLTYEMLSLQ[S5]VVK[S5]LNESF-NH2; staple (Z) 12-16), for which, in assay [1], a half-maximal effect (EC50) was put at 2.16 µM.

Consider `C=CCCC[C@](C)(NC(=O)[C@H](Cc1ccc(O)cc1)NC(=O)[C@@H](NC(=O)[C@H](CC(C)C)NC(=O)[C@](C)(CCCC=C)NC(=O)[C@H](CC(C)C)NC(C)=O)[C@@H](C)O)C(=O)N[C@@H](CCSC)C(=O)N[C@@H](CC(C)C)C(=O)N[C@@H](CO)C(=O)N[C@@H](CC(C)C)C(=O)N[C@@H](CCC(N)=O)C(=O)N[C@@H](CCC(N)=O)C(=O)N[C@H](C(=O)N[C@H](C(=O)N[C@@H](CCCCN)C(=O)N[C@@H](C)C(=O)N[C@@H](CC(C)C)C(=O)N[C@@H](CC(N)=O)C(=O)N[C@@H](CCC(=O)O)C(=O)N[C@@H](CO)C(=O)N[C@@H](Cc1ccc(O)cc1)C(N)=O)C(C)C)C(C)C`, for which the midpoint of the response in assay [1], the EC50, lay at 10.9 µM.
